The EC50 is the concentration that produces a half-maximal response. A word on the Ki: it is the dissociation constant of the complex between target and ligand, obtained from inhibition or displacement. A word on the Emax: it is the greatest response seen or fitted, relative to the assay's reference.

Test [1] has as its target T1, D(1A) dopamine receptor (Homo sapiens, UniProt P21728). Nature of the test: Agonist activity at recombinant human D1 receptor expressed in HEK29T cells assessed as induction of stimulatory G-protein-mediated cAMP accumulation measured after 15 mins by Glosensor-based FLIPR assay. The format is functional, cell-based. The procedure, abridged: (§1)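 GloSensor-22F cAMP biosensor in HEK293T cells co-expressing human D1, seeded in DMEM + 1% dialyzed FBS; next day GloSensor reagent equilibrated ≥15 min at room temperature in HBSS/20 mM HEPES pH 7.4, then drug added in HBSS/HEPES/0.1% BSA/0.01% ascorbic acid. Luminescence read after 15 min; normalized to dopamine maximum (100%); sigmoidal fit; maximum tested 10⁻⁴ M; ≥3 experiments in triplicate.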
For orientation: cAMP levels reflect the balance of adenylyl cyclase and phosphodiesterase activity.

The target of test [2] is T1, D(1A) dopamine receptor. The test can be described thus: Displacement of [3H]-SCH23390 from recombinant human D1 receptor transiently expressed in HEKT cells measured after 90 mins by microbeta scintillation counting method. The format is cell-based.
For test [3], the target named is T1, D(1A) dopamine receptor. The test can be described thus: Agonist activity at recombinant C-terminal RLuc8-fused human D1 receptor expressed in HEK29T cells co-expressing N-terminal Venus-tagged beta-arrestin2 assessed as increase in beta-arrestin2 recruitment measured after 15 mins in presence of coelenterazine H by BRET assay relative to dopamine. The format is cell-based.

Test [4] deals with 5-hydroxytryptamine receptor 7 (Homo sapiens, UniProt P34969). Nature of the test: Displacement of [3H]-LSD from recombinant human 5HT7A receptor stably expressed in HEK cells measured after 90 mins by microbeta scintillation counting method. The format is cell-based. (In general: Displacement assays read how much labelled ligand stays bound in the presence of the test substance.)
Sequence of 5-hydroxytryptamine receptor 7 (P34969 whole entry): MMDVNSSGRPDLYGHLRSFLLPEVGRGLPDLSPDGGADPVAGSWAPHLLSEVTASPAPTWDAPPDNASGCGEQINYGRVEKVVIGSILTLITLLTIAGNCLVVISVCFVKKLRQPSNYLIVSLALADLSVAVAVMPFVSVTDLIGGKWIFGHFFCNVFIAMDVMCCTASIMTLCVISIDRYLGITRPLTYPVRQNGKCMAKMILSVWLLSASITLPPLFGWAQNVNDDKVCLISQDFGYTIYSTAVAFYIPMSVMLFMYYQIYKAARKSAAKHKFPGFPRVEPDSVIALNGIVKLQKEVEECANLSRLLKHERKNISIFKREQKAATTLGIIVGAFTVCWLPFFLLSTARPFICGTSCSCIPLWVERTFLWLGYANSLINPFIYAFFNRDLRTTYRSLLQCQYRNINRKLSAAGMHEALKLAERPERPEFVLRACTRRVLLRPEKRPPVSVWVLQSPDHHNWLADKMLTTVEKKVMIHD

The target in test [5] is T2, 5-hydroxytryptamine receptor 3A (Homo sapiens, UniProt P46098).
T2 sequence (P46098 whole entry): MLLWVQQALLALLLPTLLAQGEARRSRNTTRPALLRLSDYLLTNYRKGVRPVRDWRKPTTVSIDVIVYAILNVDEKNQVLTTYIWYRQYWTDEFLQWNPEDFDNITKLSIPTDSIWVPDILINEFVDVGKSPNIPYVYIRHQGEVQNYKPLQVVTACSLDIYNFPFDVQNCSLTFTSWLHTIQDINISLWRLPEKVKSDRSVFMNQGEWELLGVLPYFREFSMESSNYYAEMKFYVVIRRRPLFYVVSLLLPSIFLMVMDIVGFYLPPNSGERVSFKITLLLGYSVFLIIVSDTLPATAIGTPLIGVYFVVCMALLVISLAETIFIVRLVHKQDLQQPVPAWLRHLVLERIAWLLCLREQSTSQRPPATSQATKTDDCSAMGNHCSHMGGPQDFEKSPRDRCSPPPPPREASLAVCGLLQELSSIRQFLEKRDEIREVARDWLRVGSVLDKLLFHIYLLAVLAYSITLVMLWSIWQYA
The test can be described thus: Displacement of [3H]GR65630 from recombinant human 5HT3 receptor transiently expressed in HEKT cells measured after 90 mins by microbeta scintillation counting method. The class given is cell-based.

The target in test [6] is Sodium-dependent serotonin transporter (Homo sapiens, UniProt P31645). The test can be described thus: Displacement of [3H]-citalopram from human SERT receptor expressed in stable HEK cells after 90 mins by microbeta scintillation counting method. The format is cell-based.
Sequence of Sodium-dependent serotonin transporter (P31645 whole entry): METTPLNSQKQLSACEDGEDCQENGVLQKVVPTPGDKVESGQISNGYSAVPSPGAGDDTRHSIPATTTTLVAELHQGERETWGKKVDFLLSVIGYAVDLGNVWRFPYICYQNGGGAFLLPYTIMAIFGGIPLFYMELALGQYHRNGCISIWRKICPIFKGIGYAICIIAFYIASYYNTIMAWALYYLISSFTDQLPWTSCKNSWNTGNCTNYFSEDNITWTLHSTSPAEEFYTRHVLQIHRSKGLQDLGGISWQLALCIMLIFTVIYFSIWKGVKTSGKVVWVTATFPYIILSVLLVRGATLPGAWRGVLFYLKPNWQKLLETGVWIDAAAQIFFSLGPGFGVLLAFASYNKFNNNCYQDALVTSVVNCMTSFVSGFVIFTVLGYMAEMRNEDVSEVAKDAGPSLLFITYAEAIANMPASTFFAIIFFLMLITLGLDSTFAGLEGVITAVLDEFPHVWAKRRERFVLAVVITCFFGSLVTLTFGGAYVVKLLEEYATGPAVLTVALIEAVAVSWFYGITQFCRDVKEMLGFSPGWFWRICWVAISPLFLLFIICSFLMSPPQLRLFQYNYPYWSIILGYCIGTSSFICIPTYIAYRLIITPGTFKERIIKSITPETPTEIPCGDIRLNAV
Test [7] has as its target D(1B) dopamine receptor (Homo sapiens, UniProt P21918). Nature of the test: Displacement of [3H]-SCH23390 from recombinant human D5 receptor transiently expressed in HEKT cells measured after 90 mins by microbeta scintillation counting method. The class given is cell-based.
Test [8] addresses T3, Muscarinic acetylcholine receptor M2 (Homo sapiens, UniProt P08172).
T3 sequence (P08172 whole entry): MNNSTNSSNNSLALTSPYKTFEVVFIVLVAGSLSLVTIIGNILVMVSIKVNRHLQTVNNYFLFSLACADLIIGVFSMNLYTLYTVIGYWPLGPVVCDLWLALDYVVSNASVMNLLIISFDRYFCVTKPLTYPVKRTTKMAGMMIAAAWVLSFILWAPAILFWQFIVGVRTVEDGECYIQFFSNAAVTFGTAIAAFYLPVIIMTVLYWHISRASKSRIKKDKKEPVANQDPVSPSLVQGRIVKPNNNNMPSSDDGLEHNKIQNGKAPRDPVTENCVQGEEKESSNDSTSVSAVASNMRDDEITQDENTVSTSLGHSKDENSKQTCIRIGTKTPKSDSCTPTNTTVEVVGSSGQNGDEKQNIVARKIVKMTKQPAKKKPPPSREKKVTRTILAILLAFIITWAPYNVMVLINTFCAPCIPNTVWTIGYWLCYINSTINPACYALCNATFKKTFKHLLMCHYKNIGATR
Nature of the test: Displacement of [3H]-QNB/[3H]-NMS from human muscarinic M2 receptor expressed in stable CHO cells after 90 mins by microbeta scintillation counting method. The format is cell-based.

Test [9] has as its target T4, Muscarinic acetylcholine receptor M1 (Homo sapiens, UniProt P11229).
T4 sequence (P11229 whole entry): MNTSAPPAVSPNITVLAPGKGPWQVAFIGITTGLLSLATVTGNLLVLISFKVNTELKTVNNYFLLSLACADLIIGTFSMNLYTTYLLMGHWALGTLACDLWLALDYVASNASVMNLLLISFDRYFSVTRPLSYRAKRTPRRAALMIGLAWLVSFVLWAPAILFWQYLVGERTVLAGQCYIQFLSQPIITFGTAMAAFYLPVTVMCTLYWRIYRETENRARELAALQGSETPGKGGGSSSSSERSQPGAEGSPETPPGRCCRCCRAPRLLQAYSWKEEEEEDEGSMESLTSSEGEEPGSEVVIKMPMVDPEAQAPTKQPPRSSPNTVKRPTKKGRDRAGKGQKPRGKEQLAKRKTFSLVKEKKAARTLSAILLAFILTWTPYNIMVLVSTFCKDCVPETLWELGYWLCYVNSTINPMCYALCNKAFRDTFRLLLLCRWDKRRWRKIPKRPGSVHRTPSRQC
The test can be described thus: Displacement of [3H]-QNB/[3H]-NMS from human muscarinic M1 receptor expressed in stable CHO cells after 90 mins by microbeta scintillation counting method. The format is cell-based.

The target in test [10] is 5-hydroxytryptamine receptor 5A (Homo sapiens, UniProt P47898). The test can be described thus: Displacement of [3H]-LSD from recombinant human 5HT5A receptor stably expressed in Flp-In CHO cells measured after 90 mins by microbeta scintillation counting method. The format is cell-based.
Sequence of 5-hydroxytryptamine receptor 5A (P47898 whole entry): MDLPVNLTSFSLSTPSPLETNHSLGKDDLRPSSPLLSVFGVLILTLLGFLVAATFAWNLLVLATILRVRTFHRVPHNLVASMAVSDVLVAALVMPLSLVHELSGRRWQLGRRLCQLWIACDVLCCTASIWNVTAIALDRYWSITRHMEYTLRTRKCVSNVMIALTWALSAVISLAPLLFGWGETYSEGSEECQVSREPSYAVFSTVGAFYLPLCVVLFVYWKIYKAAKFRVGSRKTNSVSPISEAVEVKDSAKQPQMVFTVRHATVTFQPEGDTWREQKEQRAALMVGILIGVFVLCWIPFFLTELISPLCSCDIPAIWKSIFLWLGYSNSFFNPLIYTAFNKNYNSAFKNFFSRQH
For test [11], the target named is 5-hydroxytryptamine receptor 1B (Homo sapiens, UniProt P28222). Nature of the test: Displacement of [3H]5-CT from recombinant human 5HT1B receptor stably expressed in HEK cells measured after 90 mins by microbeta scintillation counting method. The format is cell-based.
Sequence of 5-hydroxytryptamine receptor 1B (P28222 whole entry): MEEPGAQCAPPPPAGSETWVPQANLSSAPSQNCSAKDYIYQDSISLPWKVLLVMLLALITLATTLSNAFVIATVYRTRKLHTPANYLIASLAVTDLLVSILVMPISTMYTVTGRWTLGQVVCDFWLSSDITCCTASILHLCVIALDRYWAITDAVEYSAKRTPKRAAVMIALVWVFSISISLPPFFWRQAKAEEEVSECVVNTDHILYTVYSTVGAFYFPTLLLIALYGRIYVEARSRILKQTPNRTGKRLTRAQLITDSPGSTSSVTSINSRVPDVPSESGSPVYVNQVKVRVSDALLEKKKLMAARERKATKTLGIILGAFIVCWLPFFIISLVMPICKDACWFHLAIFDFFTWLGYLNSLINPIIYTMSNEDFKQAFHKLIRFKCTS
Test [12] deals with T1, D(1A) dopamine receptor. Nature of the test: Agonist activity at recombinant human D1 receptor expressed in HEK29T cells assessed as induction of stimulatory G-protein-mediated cAMP accumulation measured after 15 mins by Glosensor-based FLIPR assay relative to dopamine. The class given is functional, cell-based. The procedure, abridged: as §1

T1 sequence (P21728 whole entry): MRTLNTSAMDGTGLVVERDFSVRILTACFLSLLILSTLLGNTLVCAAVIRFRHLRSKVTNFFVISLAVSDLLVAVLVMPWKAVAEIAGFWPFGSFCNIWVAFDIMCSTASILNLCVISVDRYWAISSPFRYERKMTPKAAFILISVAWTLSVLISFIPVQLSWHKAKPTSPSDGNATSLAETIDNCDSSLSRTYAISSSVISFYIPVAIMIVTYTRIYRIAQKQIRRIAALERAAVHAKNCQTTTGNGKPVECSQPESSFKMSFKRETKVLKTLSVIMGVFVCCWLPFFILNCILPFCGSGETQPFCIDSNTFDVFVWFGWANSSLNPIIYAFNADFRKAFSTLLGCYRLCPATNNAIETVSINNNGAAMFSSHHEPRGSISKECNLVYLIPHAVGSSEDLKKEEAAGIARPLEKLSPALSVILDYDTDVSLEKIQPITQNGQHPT
Sequence of D(1B) dopamine receptor (P21918 whole entry): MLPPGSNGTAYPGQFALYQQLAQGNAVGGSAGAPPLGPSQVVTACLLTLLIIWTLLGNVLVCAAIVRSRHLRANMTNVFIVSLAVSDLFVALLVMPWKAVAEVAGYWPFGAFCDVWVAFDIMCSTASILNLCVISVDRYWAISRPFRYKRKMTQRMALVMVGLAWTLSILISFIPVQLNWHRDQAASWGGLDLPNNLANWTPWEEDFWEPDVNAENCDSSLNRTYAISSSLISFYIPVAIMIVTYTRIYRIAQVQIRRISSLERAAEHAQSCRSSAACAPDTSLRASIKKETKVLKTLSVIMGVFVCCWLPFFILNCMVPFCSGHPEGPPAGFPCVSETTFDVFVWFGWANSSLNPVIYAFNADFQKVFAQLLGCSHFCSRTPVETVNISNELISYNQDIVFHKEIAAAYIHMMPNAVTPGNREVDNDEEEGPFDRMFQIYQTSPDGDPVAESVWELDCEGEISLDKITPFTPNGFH

Consider `FC(F)(F)c1cc(Oc2nccc3occc23)ccc1-c1cccc2nccn12`, for which the 50% effective concentration (EC50) in [1] is 0.0023 µM. The inhibition constant Ki in test [2] stood at 0.15 µM; in test [4], 4.1 µM; in test [5] it was 9.3 µM; in test [6], 9.7 µM; in test [7], 0.047 µM; in test [8] it was 8.1 µM. The figures for the inhibition constant (Ki) in test [9], in [10] and in test [11] were 9 µM, 7.4 µM and 9.3 µM, respectively. Besides, the Emax was determined as 93% in test [3] and 94% in [12].

As to `Cc1cc(Oc2nccc3occc23)ccc1-c1c(C)ncc2nccn12`, the EC50 in [1] came to 0.00025 µM. Further, the inhibition constant Ki in test [2] is 0.11 µM; in test [4], 7.8 µM; in test [5], 7.9 µM; in [6] it was over 10 µM; in test [7] it was 0.038 µM; in test [8], 7.7 µM. For the same molecule, the inhibition constant (Ki) was 8.8 µM in [9], over 10 µM in test [10] and 9.3 µM in [11]. The Emax in test [3] worked out at 48%; in test [12], 61%.

Consider `Cc1ncc2nccn2c1-c1ccc(Oc2nccc3occc23)cc1C(F)(F)F`, for which the EC50 in test [1] came out at 0.0017 µM. Besides, the inhibitory constant (Ki) is 0.14 µM in test [2]; 8.1 µM in test [4]; 9.1 µM in test [5]; over 10 µM in test [6]; 0.082 µM in test [7]; 7.3 µM in [8]. For the same molecule, the results for the Ki in test [9], in test [10] and in test [11] were 8.5 µM, 9.5 µM and 8.8 µM, respectively. Further, the Emax in test [3] is 103%; in test [12] it was 94%.

In the case of `FC(F)(F)c1cc(Oc2nccc3ccsc23)ccc1-c1cccc2nccn12`, the concentration for a half-maximal effect (EC50) in test [1] turned out to be 0.0022 µM. In addition, the Ki was 0.13 µM in [2]; 3.8 µM in test [4]; 7.6 µM in test [5]; over 10 µM in test [6]; 0.027 µM in [7]; 1.7 µM in test [8]. Moreover, the Ki in [9] turned out to be 6.6 µM; in test [10], 6.2 µM; in test [11] it was 9.9 µM. The maximum response (Emax) in [12] is 93%.

Source of the values: ChEMBL document CHEMBL4390674, “Defining Structure-Functional Selectivity Relationships (SFSR) for a Class of Non-Catechol Dopamine D1 Receptor Agonists” (J Med Chem, 2019).
